Source: PubChem BioAssay (Johns Hopkins Ion Channel Center)
hERG rescue – hERG (human) protection from proarrhythmic block | Q12809 | CHO-hERG, FluxOR thallium flux, dofetilide IC70 present | activation (rescue from dofetilide block), less the hit threshold, % at 10 µM | 310,000 compounds, 0.51% hits | AID 1511;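 active means activation above the mean of controls blocked by dofetilide plus 5 SD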;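 further: thallium influx through hERG after potassium depolarization seen as dye fluorescence rise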
KCNK3 inh – human KCNK3 channel inhibition, primary screen. B-score at 10 µM. CHO-KCNK3 thallium flux, FluxOR fluorescence; stronger effect = lower value. O14649. 340,000 compounds, 0.84% hits;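 active means B-score under library mean minus 4 SD, starting fluorescence ratio at most library mean plus 5 SD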;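 further: more negative B-score means stronger inhibition of thallium flux through KCNK3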
Target sequence (O14649 whole entry, looked up): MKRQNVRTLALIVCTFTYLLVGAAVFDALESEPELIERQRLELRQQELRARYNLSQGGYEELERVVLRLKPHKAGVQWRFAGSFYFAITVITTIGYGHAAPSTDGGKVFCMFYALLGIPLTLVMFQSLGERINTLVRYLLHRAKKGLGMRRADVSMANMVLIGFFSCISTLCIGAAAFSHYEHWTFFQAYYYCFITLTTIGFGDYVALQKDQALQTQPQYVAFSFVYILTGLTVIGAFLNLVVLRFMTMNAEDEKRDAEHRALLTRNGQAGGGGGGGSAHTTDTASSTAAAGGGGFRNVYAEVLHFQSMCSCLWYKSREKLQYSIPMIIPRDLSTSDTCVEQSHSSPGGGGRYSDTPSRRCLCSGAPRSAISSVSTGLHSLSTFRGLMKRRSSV
Kir21 block – blocks the mouse Kir2.1 inward-rectifier potassium channel; HEK293-Kir2.1, FluxOR thallium flux fluorescence; stronger effect = lower value; B-score at 10 µM; 310,000 compounds, 0.85% hits; AID 1672;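 active means fluorescence ratio B-score at or below minus 3 SD of library scores, with starting-brightness B-score within 2 SD, cut at about -4.2 in these data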;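 further: channel flux triggered by added potassium and thallium sulfate stimulus; B-score of peak minus minimum fluorescence over baseline after thallium stimulus; more negative B-score means stronger Kir2.1 block with less thallium influx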
KCNQ1 inh – blocks the human KCNQ1 potassium channel; CHO-K1 KCNQ1, FluxOR thallium flux fluorescence; stronger effect = higher value; B-score at 10 µM; 310,000 compounds, 1.3% hits; AID 2642;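 active means compounds whose thallium flux B-score, printed positive for inhibition, exceeds three library SD while starting fluorescence stays within three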;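 further: channel opened by potassium depolarization with thallium stimulus after 20 min compound exposure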
KCNK9 inh-1 – blocks the human KCNK9 two-pore domain potassium channel | Q9NPC2 | HEK293 KCNK9, FluxOR thallium flux fluorescence; stronger effect = lower value | B-score at 10 µM | 310,000 compounds, 1.2% hits | AID 488922;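 active means ratio B-score over 3 SD below the library mean, with starting fluorescence within 5 SD of its mean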;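 further: negative B-score means less thallium flux so channel inhibition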
KCNQ1 act – potentiators or activators of human KCNQ1 potassium channel | P51787 | CHO-K1 KCNQ1, thallium flux FluxOR fluorescence; stronger effect = higher value | B-score at 10 µM | 310,000 compounds, 0.35% hits;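 active means fluorescence ratio B-score, a plate-corrected score, at least three library SD, with initial intensity B-score within 5 SD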
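assay system = KCNQ1-transfected CHO-K1 cells | medium = assay buffer with matched DMSO | probe or stimulus = depolarizing K+/Tl+ stimulus, K2SO4 and Tl2SO4 each 12.5 mM in 5x stock | dosing = single dose | incubation = dye 90 min, compound 20 min, room temperature | detection = kinetic FluxOR fluorescence, 10 s baseline plus 110 s post-stimulus | evaluation = ratio B score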
hERG inh – hERG (human) inhibition as Kir2.1 counter-screen; inhibition, % at 10 µM; shares compounds with Kir21 block; hERG-expressing cells, thallium flux; 320 compounds, 20% hits;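 further: host cells are CHO cells stably expressing hERG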
KCNK9 inh-2 – human KCNK9 off-target activity of Kir2.1 blockers | shares compounds with Kir21 block | KCNK9-expressing cells, ion flux inhibition | inhibition, % at 10 µM | 320 compounds, 5% hits
Kir21 ephys inh – mouse Kir2.1 inward rectifier channel inhibition. shares compounds with Kir21 block. Kir2.1 cells, automated patch-clamp current inhibition. inhibition, % at 25 µM. 320 compounds, 71% hits. AID 463252
An asterisk follows results filed as active; i = inactive; · = no result shown. Shown are actives, neighbours in structure and some others; about 3.8% of the full set was active somewhere. Unless noted, how the calls were made is not given here.

SMILES	hERG rescue	KCNK3 inh	Kir21 block	KCNQ1 inh	KCNK9 inh-1	KCNQ1 act	hERG inh	KCNK9 inh-2	Kir21 ephys inh
CSc1ccc(S(=O)(=O)NC(C)c2ccccc2)cc1 (configuration not stated)	-8	i	-7.3*	i	i	i	i	i	63%*
Cc1cccc(C(=O)NCC(=O)Nc2ccncc2)c1	-4	i	-0.19	i	i	i	·	·	·
COc1ccccc1Nc1nc(-c2sc(NC(=O)c3cccc(Cl)c3)nc2C)cs1	-8	·	-2.9	i	i	i	·	·	·
CNC(=O)c1sccc1SCc1c(Cl)cccc1Cl	-8	i	-9.4*	i	i	i	i	i	43%*
Clc1ccc(OCCOCCNCc2ccccc2)cc1Cl	-11	i	-8.7*	i	i	i	51%*	i	42%*
CCc1nc(C)cn1S(=O)(=O)c1cc(Br)ccc1OC	-14	i	-8.9*	i	i	i	i	i	64%*
O=C(NCc1ccco1)c1ccc(N2CCCCC2)c([N+](=O)[O-])c1	-7	i	0.01	i	i	i	·	·	·
COc1ccc(OCC(=O)Nc2ccc3c(c2)nc(CCN2CCN(C)CC2)n3C)cc1	-7	i	0.76	i	i	i	·	·	·
Cc1ccc(-c2c[n+](Cc3ccc(Cl)c(Cl)c3)c3n2CCC3)cc1	-21	i	-2.7	i	i	i	·	·	·
CN(C(=O)c1ccnn1C)C1CCCN(Cc2ccccc2F)C1 (configuration not stated)	-4	i	1.4	i	i	i	·	·	·
Cc1cc(S(=O)(=O)Nc2cc(C)c(O)c(C)c2)c(C)s1	-3	i	-6.7*	i	i	i	i	i	18%*
S=C(Nc1ccccc1Cl)N(CCN1CCCCC1)Cc1ccco1	-6	i	-0.85	i	i	i	·	·	·
COc1ccc2c(c1)Cc1sc(NC(=O)c3ccco3)nc1-2	-2	i	-0.25	i	i	i	·	·	·
CC(NS(=O)(=O)c1ccc(Br)s1)c1ccccc1 (configuration not stated)	-7	i	-7.4*	i	i	i	i	i	44%*
CC(C)(C)c1cc(Cl)ccc1OCCOCCN1CCCC1	-8	i	-9.6*	i	i	i	58%*	i	9.2%*
Cc1ccccc1OCCSc1nnc(C)n1-c1ccccc1	-6	i	-6.7*	i	i	i	i	i	54%*
CCN[C@H]1CN(CCCOC)S(=O)(=O)c2sc(S(N)(=O)=O)cc21	·	i	·	·	·	·	·	·	·
Nc1nc(C2CCCN2S(=O)(=O)c2ccc(Cl)cc2)cs1 (configuration not stated)	-4	i	-6.6*	i	i	i	i	i	14%*
C=CCNC(=S)Nc1ccc(Cl)cc1	-9	i	2.7	i	i	i	·	·	·
COc1ccc(CCNC2CCc3ccccc3C2)cc1 (configuration not stated)	-10	i	-8.6*	i	i	i	i	i	37%*
O=C1CN(S(=O)(=O)c2cccc(Cl)c2Cl)c2ccccc2N1	-7	i	-5.7*	i	i	i	i	i	i
CC1=CC(C)(C)N(C(=O)CSc2nnc(C)s2)c2ccc(C)cc21	-6	i	-7.1*	i	i	i	i	i	8.3%*
Cc1ccc(S(=O)(=O)N(C)C)cc1NC(=O)CSc1nnc(C2CC2)n1C1CC1	·	i	·	·	·	·	·	·	·
